# Laboratory results taken from PMC7615941 (Cell, 2023).
# B1: human complement anaphylatoxin C5a (ligand, UniProt P01031 678-751, looked up)
# chain: TLQKKIEEIAAKYKHSVVKKCCYDGACVNNDETCEQRAARISLGPRCIKAFTECCVVASQLRANISHKDMQLGR
# B2: C5a: complement anaphylatoxin, 74 amino acids, four-helix bundle; natural agonist of C5aR1 (protein)
# chain: B1 chain
# modifications: left off: Trx, N-terminal, cleaved | His6, N-terminal, cleaved
# Tests used:
# [1] = target: C3aR with C-terminal SmBiT, in HEK-293 cells (human) (UniProt Q16581)
# C5aR1 = assay: G-protein coupling and βarr recruitment, C5aR1; type: cell-based; conditions: Figure 7A
# [2] = target: T1, human C5a receptor 1, FLAG-tagged, expressed in Sf9 for cryo-EM (human, UniProt P21730 2-350, alkylated with iodoacetamide); assay: cryo-EM structure
# T1 sequence: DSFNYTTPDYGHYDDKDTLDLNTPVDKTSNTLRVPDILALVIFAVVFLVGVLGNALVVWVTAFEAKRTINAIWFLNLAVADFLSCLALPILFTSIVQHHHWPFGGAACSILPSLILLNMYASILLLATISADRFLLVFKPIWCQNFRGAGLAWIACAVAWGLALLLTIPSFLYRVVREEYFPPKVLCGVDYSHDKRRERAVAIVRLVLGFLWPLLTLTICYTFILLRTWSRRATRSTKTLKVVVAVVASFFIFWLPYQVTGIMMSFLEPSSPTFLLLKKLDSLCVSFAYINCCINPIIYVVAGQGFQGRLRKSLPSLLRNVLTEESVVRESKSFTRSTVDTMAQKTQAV
# [3] = target: T2, mouse C5a receptor 1, FLAG-tagged, expressed in Sf9 for cryo-EM (mouse, UniProt P30993 2-351, alkylated with iodoacetamide); assay: cryo-EM structure
# T2 sequence: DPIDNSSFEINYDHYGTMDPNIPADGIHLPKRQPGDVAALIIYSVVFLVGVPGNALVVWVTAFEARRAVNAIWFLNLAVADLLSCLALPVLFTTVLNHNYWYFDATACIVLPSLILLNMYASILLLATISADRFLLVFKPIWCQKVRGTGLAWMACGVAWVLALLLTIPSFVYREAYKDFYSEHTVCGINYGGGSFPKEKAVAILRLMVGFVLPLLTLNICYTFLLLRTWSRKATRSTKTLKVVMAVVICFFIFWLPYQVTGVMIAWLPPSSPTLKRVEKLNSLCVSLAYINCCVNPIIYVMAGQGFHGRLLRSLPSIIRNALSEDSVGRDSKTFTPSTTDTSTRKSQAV
# C3aR = target: T3, C3aR (Homo sapiens, UniProt Q16581); assay: GloSensor-based cAMP assay; type: cell-based; conditions: Figure 7A; only at moderately high concentration (i.e., 1 μM)
# T3 sequence (Q16581 1-482): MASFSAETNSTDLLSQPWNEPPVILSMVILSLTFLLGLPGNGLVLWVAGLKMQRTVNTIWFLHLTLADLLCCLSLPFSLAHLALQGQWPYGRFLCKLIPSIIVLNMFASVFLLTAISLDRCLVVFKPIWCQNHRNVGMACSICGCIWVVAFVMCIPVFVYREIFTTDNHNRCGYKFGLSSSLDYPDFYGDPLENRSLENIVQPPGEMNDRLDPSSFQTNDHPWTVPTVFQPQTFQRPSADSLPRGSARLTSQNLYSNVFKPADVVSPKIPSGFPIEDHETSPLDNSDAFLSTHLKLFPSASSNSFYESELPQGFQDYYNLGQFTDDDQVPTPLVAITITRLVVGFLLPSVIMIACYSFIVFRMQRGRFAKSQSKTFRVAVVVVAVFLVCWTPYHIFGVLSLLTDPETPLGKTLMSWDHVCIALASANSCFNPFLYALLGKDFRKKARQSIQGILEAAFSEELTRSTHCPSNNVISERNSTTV
# mC5aR1 [4] = target: T4, mC5aR1 (Mus musculus, UniProt P30993); assay: GloSensor-based cAMP assay; type: cell-based
# T4 sequence (P30993 1-351): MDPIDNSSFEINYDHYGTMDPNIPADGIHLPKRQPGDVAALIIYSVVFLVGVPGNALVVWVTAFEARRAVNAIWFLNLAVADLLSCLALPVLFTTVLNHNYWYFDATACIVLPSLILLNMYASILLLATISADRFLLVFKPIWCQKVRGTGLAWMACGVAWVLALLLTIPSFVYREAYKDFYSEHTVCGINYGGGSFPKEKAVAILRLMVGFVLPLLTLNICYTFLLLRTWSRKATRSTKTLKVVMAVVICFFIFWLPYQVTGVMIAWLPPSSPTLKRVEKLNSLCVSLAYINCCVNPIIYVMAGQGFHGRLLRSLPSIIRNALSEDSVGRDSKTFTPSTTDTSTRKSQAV
# mC5aR1 [5] = target: T4, mC5aR1; assay: NanoBiT βarr1/2 recruitment and endosomal trafficking, mC5aR1; type: cell-based; conditions: Figures 1I-1P, C5a^pep compared with hC5aR1
# In short: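 HEK-293 cells, PEI transfection (DNA:PEI 1:3). Recruitment used 1 μg mC5aR1-SmBiT (C-terminal) with 3.5 μg LgBiT-βarr1/2 (N-terminal). Trafficking used N-SmBiT-βarr1/2 with N-LgBiT-FYVE. After 16-18 h, cells went into HBSS, 0.01% BSA, 5 mM HEPES pH 7.4, 10 μM coelenterazine at 0.1 million/100 μL. Incubation 90 min 37 °C, then 30 min RT. Three basal luminescence reads, then serially diluted ligand.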
molecule,measurement,setting,value
"EP141, pentadecameric peptide derived from and modified based on the carboxyl terminus of C3a","Emax of βarr1/2 recruitment to C3aR (NanoBiT), relative to C3a",[1],55 to 65 % of C3a
"C3a: complement anaphylatoxin, 77 amino acids, four-helix bundle; natural agonist of C3aR",transducer-coupling response at C5aR1,C5aR1,did not exhibit any measurable transducer-coupling response
human complement anaphylatoxin C3a (from UniProt P01024 672-748) (ligand),EC50 of βarr1/2 recruitment to C3aR (NanoBiT),[1],10 to 20 nM
B1,binding result,[2],binds
same,binding result,[3],binds
B2,cross-reactivity with C3aR in G-protein-coupling assay,C3aR,some cross-reactivity
same,"potency at mC5aR1 compared with hC5aR1, cAMP response",mC5aR1 [4]; Figures 1G and 1H,slightly lower potency
same,"agonism, G-protein-mediated cAMP response","mC5aR1 [4]; Figures 1G and 1H, mC5aR1",full agonists
same,"difference between human and mouse C5aR1, G-protein coupling",mC5aR1 [4]; human vs mouse C5aR1,only a small difference
same,"agonism, βarr recruitment and endosomal trafficking",mC5aR1 [5],full agonism
